# Screens from PubChem.
# FLuc inh counter: Photinus pyralis luciferase inhibition counter-screen; 200,000 compounds, 1.5% hits; ATPLite firefly luciferase biochemical luminescence, 10 min; AID 1006; inhibition, % at 10 µM;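 active means inhibition above about 50% when tested at 10 µM, limit read from the data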
# Target sequence (P08659 whole entry, looked up): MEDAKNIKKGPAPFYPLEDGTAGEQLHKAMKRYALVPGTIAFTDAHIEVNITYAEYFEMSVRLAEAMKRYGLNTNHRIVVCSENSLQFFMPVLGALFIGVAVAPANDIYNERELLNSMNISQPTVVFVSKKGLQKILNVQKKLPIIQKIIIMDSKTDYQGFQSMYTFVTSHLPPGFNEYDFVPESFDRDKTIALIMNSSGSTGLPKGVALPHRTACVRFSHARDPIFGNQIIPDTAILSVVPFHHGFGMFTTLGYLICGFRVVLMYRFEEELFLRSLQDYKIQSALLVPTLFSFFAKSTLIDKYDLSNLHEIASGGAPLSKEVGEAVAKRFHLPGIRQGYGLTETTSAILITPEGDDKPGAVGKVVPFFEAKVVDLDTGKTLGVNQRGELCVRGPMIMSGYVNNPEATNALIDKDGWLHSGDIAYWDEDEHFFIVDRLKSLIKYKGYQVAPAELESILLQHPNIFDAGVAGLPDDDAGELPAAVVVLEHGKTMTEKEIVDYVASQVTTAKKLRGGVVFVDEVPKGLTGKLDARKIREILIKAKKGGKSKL
# FLuc act counter: firefly luciferase counter-screen for stimulation assays; P08659; ATPlite luciferase biochemical, luminescence, 10 min; 0 = ATP-free wells, 1 = DMSO control; activation factor at 10 µM; 200,000 tested, under 10 active;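 active means luciferase activation factor, scaled between plate controls, of at least 2 with compound at 10 µM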
#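 Assay system: Luciferase/luciferin detection reagent, cell-free biochemical luciferase assay / Read-out: luciferase activation / Benchmarks: No-ATP low control, compound-free enzyme-plus-ATP high control / Medium: PBS buffer for ATP / Detection: luminescence measurement of luciferase light output / Schedule: 10 min at ambient temperature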
# STAT1 act: increases IFN-gamma driven STAT1 reporter signal | NIH 3T3 STAT1-luciferase reporter, luminescence; 100% = IFN-gamma alone, no compound | activation (% of control), % at 5.5 µM | 200,000 compounds, 2.6% hits | AID 932;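 active means activation above the screen-wide mean activation plus 3 SD, cut at about 130% in these data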;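 further: raw ratio to IFN-gamma control signal so 100% means no change and 0% no light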
# APP 5UTR inh: APP translation inhibition; 190,000 compounds, 0.82% hits; inhibition, % at 2 µM; SH-SY5Y APP 5'UTR-luciferase reporter, luminescence; AID 1285;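 active means inhibition above a set limit, derived from the sample mean plus 3 SD, cut at about 45% in these data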
# APP 5'UTR act: APP 5'UTR luciferase reporter activation. SH-SY5Y APP 5'UTR luciferase reporter, luminescence; zero percent = DMSO vehicle wells. activation, % at 2 µM. 190,000 compounds, 1% hits;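 active means activation above a set limit, based on mean plus 3 SD of controls, cut at about 140% in these data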
# NF-kB neuron act: compounds increasing NF-kB expression in human neuronal cells. AID 1239. fold change at 12.5 µM. 190,000 compounds, 1.6% hits. NF-kB reporter expression; active compounds read high; in the data active means fold change above about 3.3
# An asterisk follows results filed as active; nt = no result shown. Hits are enriched below; roughly 4.8% of the tested compounds scored in any of these assays.
SMILES,FLuc inh counter,FLuc act counter,STAT1 act,APP 5UTR inh,APP 5'UTR act,NF-kB neuron act
COC(=O)c1cn(C(=O)c2ccc(C)cc2C)c2ccccc12,-2,1,88,54*,-54,0.7
C/C(=N\NC(=O)OC(C)(C)C)c1ccccc1Br,3,1,132*,-20,20,2.1
Cc1ccc(NC(=O)CN(C)C(=O)Cn2ncc(Cl)c(Cl)c2=O)cc1,6,0.9,91,96*,-96,0.14
Nc1ccc(N=Nc2ccc(N)cc2)cc1,64*,0.4,120,-26,26,3.5*
Cc1nn(-c2ccccc2)c(C)c1/C=N/NC(=O)CSc1nnc(SCc2ccc(Cl)cc2)s1,-2,1,100,-4,4,0.98
Cc1ccc2c(c1)C=CC(C#N)N2C(=O)c1ccccc1 (configuration not stated),-3,1,105,94*,-94,1.1
CC(Sc1ccccc1)C(=O)NN=C1CCCCCC1 (configuration not stated),-4,1,102,-9,9,1.1
O=C(N/N=C/c1cccs1)c1c[nH]c2ccccc12,37,0.6,129*,-44,44,2.3
CCOc1ccc(N2Cc3ncccc3C2=O)cc1,38,0.6,140*,-83,83,1.9
N#C/C(=N\Nc1ccc(Cl)cc1)C(=O)c1ccccc1,-3,1,85,-1,1,0.54
COc1ccc(C2CC2C(C)=O)cc1 (configuration not stated),0,1,103,9,-9,0.98
O=c1[nH][nH]cc1C=Nc1ccccc1O,-2,1,82,-22,22,6.2*
O=C(Nc1cnc2ccccc2c1)c1cccc(-n2cnnn2)c1,0,1,135*,-60,60,1.4
CCOc1ccc(-c2nc(-c3cccs3)c(CC(=O)O)s2)cc1OC,68*,0.3,112,8,-7,1.7
O=C(Nc1nc2ccc(S(=O)(=O)N3CCCC3)cc2s1)c1ccco1,5,1,108,-6,5,1.2
O=C(NCC1CCCO1)c1ccc(N2CCCCC2)nc1 (configuration not stated),2,1,107,-34,34,1.5
COc1cc(C(c2c(C)[nH][nH]c2=O)c2c(C)[nH][nH]c2=O)ccc1OCc1ccc([N+](=O)[O-])cc1,-2,1,111,nt,nt,3.8*
C=CCc1ccc(OCc2ccc(C(=O)OC)o2)c(OC)c1,43,0.6,125,-4,4,3.4*
C=CCn1c(C)cc(C(=O)Cn2ncc(Cl)c(Cl)c2=O)c1C,24,0.8,84,87*,-87,0.65
O=C1/C(=C/c2ccncc2)CCC/C1=C\c1ccncc1,-3,1,99,82*,-82,0.18
O=C(Cc1ccccc1)Nc1ccc(N2CCCCC2)cc1,73*,0.3,130*,-185,185*,4.9*
COc1ccc(CCn2c(SCCN3CCCCC3)nc3ccccc3c2=O)cc1OC,-7,1.1,93,-6,6,0.46
Cc1cc[n+]2cc(-c3cccc([N+](=O)[O-])c3)c(-c3cccc([N+](=O)[O-])c3)cc2c1,-3,1,96,8,-8,1.2
CC1=CC(C)(C)N2C(=O)C3(NCCc4c3[nH]c3ccccc43)c3cccc1c32 (configuration not stated),-2,1,105,4,-4,1
Nc1ccc(Oc2ccc(Br)cc2)cc1,-2,1,100,12,-12,3.5*
SMILES,FLuc inh counter,FLuc act counter,STAT1 act,APP 5UTR inh,APP 5'UTR act,NF-kB neuron act
COc1ccc(N/N=C(\C#N)C(N)=O)cc1,3,1,93,18,-18,1.4
CC(C)N(CCNC(=O)c1oc(=O)c2ccccc2c1-c1ccccc1)Cc1ccco1,-8,1.1,97,-34,34,1.6
O=C(CN1C(=O)C(=O)N(Cc2ccco2)C1=O)NC1CCCCC1,3,1,102,-22,22,0.94
C=CCN(C(=O)Nc1ccc(Cl)cc1)C1CC(=O)N(c2ccc(OC)cc2)C1=O (configuration not stated),-12,1.1,104,47*,nt,1.6
Cn1c(/C=C/c2ccccc2)nc2ccccc21,94*,0.1,29,-65,65,2.1
COCCCNC(=O)C1CCCN(S(=O)(=O)c2ccc(C)cc2)C1 (configuration not stated),-5,1.1,95,12,-12,1
O=C(Nc1ccc2c3c(cccc13)CC2)c1ccco1,16,0.8,111,-11,11,1.6
NC(=O)N/N=C\c1cc(Br)ccc1O,1,1,97,-3,3,1
CC(C)CCNC(=O)NC(=O)COC(=O)/C=C/c1cc(Br)ccc1F,-1,1,110,-34,34,1.3
CCOc1ccc(C(=O)NCC(c2cccs2)N(C)C)cc1OCC (configuration not stated),-5,1.1,102,-10,10,1.1
CCOC(=O)C1(CC2CCCCO2)CCN(S(=O)(=O)c2ccsc2)CC1 (configuration not stated),-9,1.1,105,-5,5,1.2
CCN1C/C(=C/c2cccc([N+](=O)[O-])c2)C(=O)/C(=C/c2cccc([N+](=O)[O-])c2)C1,-5,1,102,94*,-94,2.5
COc1ccc(OC)c(Nc2ncnc3sc(-c4ccccc4)cc23)c1,0,1,101,-8,8,1.5
COc1ccc(/C=N/Nc2nc3ccccc3s2)cc1O,83*,0.2,121,-136,136*,4.6*
Cc1nn(-c2ccccc2)c(C)c1/C=N/NC(=O)c1cc(-c2ccc(Br)s2)[nH]n1,-3,1,103,8,-8,0.4
Cc1sc(N/N=C/C=C/c2ccccc2)nc1-c1ccccc1,-7,1.1,94,-34,34,0.99
COc1cc(C(c2c(C)[nH][nH]c2=O)c2c(C)[nH][nH]c2=O)ccc1OC(=O)c1cccc([N+](=O)[O-])c1,-9,1.1,106,-1,1,1.3
Cc1cc(Cl)n2c(nc3ccccc32)c1C#N,-2,1,103,90*,-90,2.2
Brc1ccccc1-c1nnc(SCc2nc3ccccc3s2)o1,19,0.8,136*,-81,81,1.2
Cc1[nH]c(C(=O)N/N=C/c2ccc(C(=O)O)cc2)c(C)c1C(=O)N/N=C/c1ccc(C(=O)O)cc1,-5,1,114,-17,17,1.1
Cc1ccc(C(=O)Nc2ccc(N3CCCC3)cc2)cc1,16,0.8,140*,-109,109,1
Cc1ccsc1C(=O)NNC(=O)C1CC=CCC1C(=O)O (configuration not stated),-9,1.1,144*,-58,58,1.5
